Assays:
Format in all cases: functional
[1] = system: NCI/ADR-RES; assay: Cytotoxicity against human NCI/ADR-RES cells after 48 hrs by sulforhodamine B assay
Summary of the method: (§1)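 NCI 60-panel screen. Cells were grown in RPMI 1640 with 5% FBS and L-glutamine and plated at 5000–40,000 cells/well according to doubling time. They were preincubated 24 h at 37 °C, 5% CO2, then exposed 48 h to five 10-fold dilutions. Adherent cells were fixed with cold TCA, final 10%; suspension cells were fixed after settling. Cells were stained with 0.4% SRB and read at 515 nm. Tz/C/Ti growth curves gave GI50, TGI and LC50.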

[2] = system: M14; assay: Cytotoxicity against human M14 cells after 48 hrs by sulforhodamine B assay; settings: M14, 48 h; summary of the method: as §1
[3] = system: PC-3; assay: Growth inhibition of human PC3 cells at 10 uM after 48 hrs by sulforhodamine B assay; settings: PC-3, 48 h, read-out: GI
Summary of the method: (§2)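 NCI one-dose primary screen at 10 (printed mM) across the 60-line panel. Cells in RPMI 1640 with 5% FBS and 2 mM L-glutamine, plated at 5000–40,000 cells/well and incubated 24 h before dosing. Exposure 48 h at 37 °C, 5% CO2. Adherent cells were fixed with cold TCA, suspension cells fixed after settling. SRB stain, absorbance 515 nm. Reported as percent growth of treated cells relative to control.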

[4] = system: EKVX; assay: Growth inhibition of human EKVX cells at 10 uM after 48 hrs by sulforhodamine B assay; settings: read-out: GI; summary of the method: as §2
[5] = system: SNB-19; assay: Growth inhibition of human SNB19 cells at 10 uM after 48 hrs by sulforhodamine B assay; settings: SNB-19, 48 h, read-out: GI
Summary of the method: (§3)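 NCI-60 single-dose screen. Cells grown in RPMI 1640 with 5% FBS and L-glutamine, plated at 5000–40,000 cells/well by doubling time, and preincubated 24 h at 37 °C, 5% CO2. Compound stocks in DMSO, added at one concentration, then incubated 48 h. Adherent cells fixed with cold TCA (10% final), stained with 0.4% SRB, dye solubilized in 10 mM Tris base, A515 read. Reported as percent growth relative to untreated control.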

[6] = system: SK-OV-3; assay: Growth inhibition of human SKOV3 cells at 10 uM after 48 hrs by sulforhodamine B assay; settings: SK-OV-3, 48 h, read-out: GI; summary of the method: as §3
[7] = system: K562; assay: Growth inhibition of human K562 cells at 10 uM after 48 hrs by sulforhodamine B assay; settings: K562, 48 h, read-out: GI; summary of the method: as §2
[8] = system: EKVX; assay: Cytotoxicity against human EKVX cells after 48 hrs by sulforhodamine B assay; summary of the method: as §1
[9] = system: SN12C; assay: Growth inhibition of human SN12C cells at 10 uM after 48 hrs by sulforhodamine B assay; settings: read-out: GI; summary of the method: as §3
[10] = system: NCI-H522; assay: Growth inhibition of human NCI-H522 cells at 10 uM after 48 hrs by sulforhodamine B assay; settings: NCI-H522, 48 h, read-out: GI; summary of the method: as §2
[11] = system: A549; assay: Growth inhibition of human A549 cells at 10 uM after 48 hrs by sulforhodamine B assay; settings: A549, 48 h, read-out: GI; summary of the method: as §2
[12] = system: NCI-H226; assay: Growth inhibition of human NCI-H226 cells at 10 uM after 48 hrs by sulforhodamine B assay; settings: NCI-H226, 48 h, read-out: GI; summary of the method: as §2
[13] = system: HOP-92; assay: Cytotoxicity against human HOP92 cells after 48 hrs by sulforhodamine B assay; settings: HOP-92, 48 h; summary of the method: as §1
[14] = system: MOLT-4; assay: Cytotoxicity against human MOLT4 cells after 48 hrs by sulforhodamine B assay; settings: MOLT-4, 48 h; summary of the method: as §1
[15] = system: OVCAR-4; assay: Cytotoxicity against human OVCAR4 cells after 48 hrs by sulforhodamine B assay; settings: OVCAR-4, 48 h; summary of the method: as §1
[16] = system: HCT-116; assay: Cytotoxicity against human HCT116 cells after 48 hrs by sulforhodamine B assay; settings: HCT-116, 48 h; summary of the method: as §1
[17] = system: CCRF-CEM; assay: Growth inhibition of human CCRF-CEM cells at 10 uM after 48 hrs by sulforhodamine B assay; settings: read-out: GI; summary of the method: as §2
[18] = system: TK-10; assay: Cytotoxicity against human TK10 cells after 48 hrs by sulforhodamine B assay; settings: TK-10, 48 h
Summary of the method: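 NCI 60 panel five-dose screen. Cells in RPMI 1640 with 5% FBS and 2 mM L-glutamine, plated at 5000–40,000 cells/well and preincubated 24 h. Compounds were tested at five 10-fold concentrations (0.01–100) for 48 h at 37 °C, 5% CO2. Cells were fixed with TCA and stained with SRB, absorbance 515 nm. GI50, TGI and LC50 were taken from % growth curves against time-zero and control.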

[19] = system: CCRF-CEM; assay: Cytotoxicity against human CCRF-CEM cells after 48 hrs by sulforhodamine B assay; summary of the method: as §1
[20] = system: LOX IMVI; assay: Growth inhibition of human LOXIMVI cells at 10 uM after 48 hrs by sulforhodamine B assay; settings: read-out: GI; summary of the method: as §2
[21] = system: HCC 2998; assay: Cytotoxicity against human HCC2998 cells after 48 hrs by sulforhodamine B assay; settings: HCC 2998, 48 h; summary of the method: as §1
[22] = system: HCT-15; assay: Growth inhibition of human HCT15 cells at 10 uM after 48 hrs by sulforhodamine B assay; settings: HCT-15, 48 h, read-out: GI; summary of the method: as §2
[23] = system: A549; assay: Cytotoxicity against human A549 cells after 48 hrs by sulforhodamine B assay; settings: A549, 48 h; summary of the method: as §1
[24] = system: MDA-MB-468; assay: Cytotoxicity against human MDA-MB-468 cells after 48 hrs by sulforhodamine B assay; settings: MDA-MB-468, 48 h; summary of the method: as §1
[25] = system: SNB-75; assay: Cytotoxicity against human SNB75 cells after 48 hrs by sulforhodamine B assay; settings: SNB-75, 48 h; summary of the method: as §1
[26] = system: KM12; assay: Growth inhibition of human KM12 cells at 10 uM after 48 hrs by sulforhodamine B assay; settings: KM12, 48 h, read-out: GI; summary of the method: as §2
[27] = system: OVCAR-5; assay: Cytotoxicity against human OVCAR5 cells after 48 hrs by sulforhodamine B assay; settings: OVCAR-5, 48 h; summary of the method: as §1
[28] = system: UACC-62; assay: Growth inhibition of human UACC62 cells at 10 uM after 48 hrs by sulforhodamine B assay; settings: UACC-62, 48 h, read-out: GI; summary of the method: as §3
[29] = read-out: LC50 (the source's name)

O=C(CCc1nnc(-c2ccc(Cl)cc2Cl)o1)c1nc2ccccc2[nH]1
GI50 [1]: 5.4 µM | TGI [1]: 100 µM | CC50 [1, 29]: 100 µM | GI50 [2]: 5.86 µM | TGI [2]: 31.5 µM | CC50 [2, 29]: 100 µM | inhibition of growth at 10 µM [3]: 46.9% | inhibition of growth at 10 µM [4]: 39% | inhibition of growth at 10 µM [5]: 24.9% | inhibition of growth at 10 µM [6]: 35.2% | inhibition of growth at 10 µM [7]: 97.8% | GI50 [8]: 5.48 µM | TGI [8]: 100 µM | CC50 [8, 29]: 100 µM | inhibition of growth at 10 µM [9]: 38.8% | inhibition of growth at 10 µM [10]: 50.2% | inhibition of growth at 10 µM [11]: 30.3% | inhibition of growth at 10 µM [12]: 16.3% | GI50 [13]: 1.77 µM | TGI [13]: 15.8 µM | CC50 [13, 29]: 100 µM | GI50 [14]: 4.07 µM | TGI [14]: 25.8 µM | CC50 [14, 29]: 100 µM | GI50 [15]: 5.93 µM | TGI [15]: 100 µM | CC50 [15, 29]: 100 µM | GI50 [16]: 3.33 µM | TGI [16]: 13.5 µM | CC50 [16, 29]: 52.5 µM | inhibition of growth at 10 µM [17]: 52.7% | GI50 [18]: 16.4 µM | TGI [18]: 100 µM | CC50 [18, 29]: 100 µM | GI50 [19]: 4.86 µM | TGI [19]: 66 µM | CC50 [19, 29]: 100 µM | inhibition of growth at 10 µM [20]: 44.9% | GI50 [21]: 6.52 µM | TGI [21]: 32.3 µM | CC50 [21, 29]: 100 µM | inhibition of growth at 10 µM [22]: 18.5% | GI50 [23]: 10.4 µM | TGI [23]: 100 µM | CC50 [23, 29]: 100 µM | GI50 [24]: 0.797 µM | TGI [24]: 12.2 µM | CC50 [24, 29]: 100 µM | GI50 [25]: 18.7 µM | CC50 [25, 29]: 100 µM | inhibition of growth at 10 µM [26]: 71.3% | GI50 [27]: 7.82 µM | TGI [27]: 100 µM | CC50 [27, 29]: 100 µM | inhibition of growth at 10 µM [28]: 57.7%

Source: ChEMBL document CHEMBL2040797, “Synthesis of benzimidazoles bearing oxadiazole nucleus as anticancer agents” (2012)
